Laboratory results from ChEMBL document CHEMBL3259770, “Structure-activity relationship studies of the tricyclic indoline resistance-modifying agent” (J Med Chem, 2014).
In brackets after ≈: the same amount, converted by molar mass.

Columns and labels:
Staphylococcus aureus [1] = test: Antibacterial activity against methicillin-resistant Staphylococcus aureus ATCC 33592 after overnight incubation by broth microdilution assay in presence of 4 ug/ml meropenem; assay type: functional
Summary of the method: (§1)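 Resensitization screen: compound from a 5 mg/mL DMSO stock, 2-fold serially diluted in MHB from 32 μg/mL final. Antibiotic was held at its CLSI-susceptible level: amoxicillin/clavulanic acid 4/2 μg/mL, cefazolin 8 μg/mL, meropenem 4 μg/mL. Final MRSA inoculum OD600 0.001, overnight at 37 °C with shaking. MRC was the concentration giving no visible overnight growth.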

Staphylococcus aureus [2] = test: Antibacterial activity against methicillin-resistant Staphylococcus aureus ATCC BAA-44 after overnight incubation by broth microdilution assay in presence of 4 ug/ml amoxicillin and 2 ug/ml clavulanic acid; assay type: functional; summary of the method: as §1
Staphylococcus aureus [3] = test: Antibacterial activity against methicillin-resistant Staphylococcus aureus ATCC BAA-44 after overnight incubation by broth microdilution assay in presence of 8 ug/ml cefazolin; assay type: functional; summary of the method: as §1
[4] = Cytotoxicity against human HeLa cells after 24 hrs by CellTiter-Glo assay; assay type: cell-based
Summary of the method: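 HeLa cells seeded at 20 000 cells/well in DMEM with 10% FCS and 1% penicillin/streptomycin, grown 16 h at 37 °C, 5% CO2. Medium renewed, then compound added in DMSO to final 0.5–32 μg/mL, triplicate series. After 24 h at 37 °C, plates equilibrated to room temperature and viability read by CellTiter-Glo luminescence.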

Row | SMILES | MRC (Staphylococcus aureus [1]) [µg/mL] | MRC (Staphylococcus aureus [2]) [µg/mL] | MRC (Staphylococcus aureus [3]) [µg/mL] | GI50 at 24 h [4] [µg/mL]
1 | C=C1CCC[C@@H]2N(C)c3ccc(Br)cc3[C@]12CCNS(=O)(=O)c1ccc(Cl)cc1 | >32 | >32 | >32 | –
2 | C=C1CCC[C@@H]2Nc3ccc(Br)cc3[C@]12CCNS(=O)(=O)c1ccc(I)cc1 | 32 | 4 | 4 | 33 (≈ 57.6 µM)
3 | C=C1CCC[C@@H]2N(S(=O)(=O)c3ccc(Cl)cc3)c3ccc(Br)cc3[C@]12CCNS(=O)(=O)c1ccc(Cl)cc1 | >32 | >32 | >32 | –
4 | C=C1CCC[C@@H]2N(C(=O)c3ccc(Cl)cc3)c3ccc(Br)cc3[C@]12CCNS(=O)(=O)c1ccc(Cl)cc1 | >32 | >32 | >32 | –
5 | C=C1CCC[C@@H]2Nc3ccc(Br)cc3[C@]12CCN(C)S(=O)(=O)c1ccc(Cl)cc1 | >32 | >32 | >32 | –
6 | C=C1CCC[C@@H]2Nc3ccc(Br)cc3[C@]12CCN(S(=O)(=O)c1ccc(Cl)cc1)S(=O)(=O)c1ccc(Cl)cc1 | >32 | >32 | >32 | –
7 | C=C1CCC[C@@H]2Nc3ccc(Br)cc3[C@]12CCN(C(=O)c1ccc(Cl)cc1)S(=O)(=O)c1ccc(Cl)cc1 | >32 | >32 | >32 | –
8 | C=C1CCC[C@@H]2Nc3ccc(Br)cc3[C@]12CCNS(=O)(=O)c1ccc(Cl)cc1 | 4 | 4 | 4 | 17.1 (≈ 35.5 µM)
9 | C=C1CCC[C@@H]2Nc3ccc(Cl)cc3[C@]12CCNS(=O)(=O)c1ccc(Cl)cc1 | 8 | 8 | 4 | 35 (≈ 80 µM)
10 | C=C1CCC[C@@H]2Nc3ccc(C)cc3[C@]12CCNS(=O)(=O)c1ccc(Cl)cc1 | 32 | 16 | 16 | –
11 | C=C1CCC[C@@H]2Nc3ccc(OC)cc3[C@]12CCNS(=O)(=O)c1ccc(Cl)cc1 | >32 | >32 | >32 | –
12 | C=C1CCC[C@@H]2Nc3ccc(F)cc3[C@]12CCNS(=O)(=O)c1ccc(Cl)cc1 | 16 | 16 | 16 | –
13 | C=C1CCC[C@@H]2Nc3ccccc3[C@]12CCNS(=O)(=O)c1ccc(Cl)cc1 | 16 | 16 | 16 | –
14 | C=C1CCC[C@@H]2Nc3c(ccc4ccccc34)[C@]12CCNS(=O)(=O)c1ccc(Cl)cc1 | >32 | >32 | >32 | –
15 | C=C1CCC[C@@H]2Nc3c(Br)cccc3[C@]12CCNS(=O)(=O)c1ccc(Cl)cc1 | 8 | >32 | 32 | –
16 | C=C1CCC[C@@H]2Nc3cc(Br)ccc3[C@]12CCNS(=O)(=O)c1ccc(Cl)cc1 | 16 | 16 | 16 | –
17 | C=C1CCC[C@@H]2Nc3cccc(Br)c3[C@]12CCNS(=O)(=O)c1ccc(Cl)cc1 | 16 | 32 | 16 | –
18 | C=C1CCC[C@@H]2Nc3c(F)cc(Cl)cc3[C@]12CCNS(=O)(=O)c1ccc(Cl)cc1 | 32 | 16 | 16 | –
19 | C=C1CCC[C@@H]2Nc3c(Cl)cc(Cl)cc3[C@]12CCNS(=O)(=O)c1ccc(Cl)cc1 | 4 | 4 | 4 | 13.6 (≈ 28.8 µM)
20 | C=C1CCC[C@@H]2Nc3c(F)cc(Br)cc3[C@]12CCNS(=O)(=O)c1ccc(Cl)cc1 | 4 | 2 | 4 | 18.1 (≈ 36.2 µM)
21 | C=C1CCC[C@@H]2Nc3ccc(Br)cc3[C@]12CCN | 32 | 32 | 32 | –
22 | C=C1CCC[C@@H]2Nc3c(F)cc(Br)cc3[C@]12CCN | 16 | >32 | 32 | 16.2 (≈ 49.8 µM)

Row | SMILES | MRC (Staphylococcus aureus [1]) [µg/mL] | MRC (Staphylococcus aureus [2]) [µg/mL] | MRC (Staphylococcus aureus [3]) [µg/mL] | GI50 at 24 h [4] [µg/mL]
23 | C=C1CCC[C@@H]2Nc3ccc(Br)cc3[C@]12CCNC(=O)C(F)(F)F | 32 | >32 | >32 | –
24 | C=C1CCC[C@@H]2Nc3ccc(Br)cc3[C@]12CCNC(=O)CCCC | 32 | >32 | >32 | –
25 | C=C1CCC[C@@H]2Nc3ccc(Br)cc3[C@]12CCNC(=O)c1ccc(Cl)cc1 | >32 | >32 | >32 | –
26 | C=C1CCC[C@@H]2Nc3ccc(Br)cc3[C@]12CCNS(=O)(=O)c1ccccc1 | 16 | 8 | 8 | –
27 | C=C1CCC[C@@H]2Nc3ccc(Br)cc3[C@]12CCNS(=O)(=O)c1ccc(C)cc1 | >32 | >32 | >32 | –
28 | C=C1CCC[C@@H]2Nc3ccc(Br)cc3[C@]12CCNS(=O)(=O)c1ccc(F)cc1 | >32 | >32 | >32 | –
29 | C=C1CCC[C@@H]2Nc3ccc(Br)cc3[C@]12CCNS(=O)(=O)c1ccc(Br)cc1 | 8 | 4 | 4 | 40 (≈ 76 µM)
30 | C=C1CCC[C@@H]2Nc3ccc(Br)cc3[C@]12CCNS(=O)(=O)c1ccc(Cl)c(Cl)c1 | 4 | 4 | 2 | 12.8 (≈ 24.8 µM)
31 | C=C1CCC[C@@H]2Nc3ccc(Br)cc3[C@]12CCNS(=O)(=O)c1ccc(Cl)cc1Cl | 4 | 8 | >32 | –
32 | C=C1CCC[C@@H]2Nc3ccc(Br)cc3[C@]12CCNS(=O)(=O)c1ccc(C#N)cc1 | 16 | 16 | 8 | –
33 | C=C1CCC[C@@H]2Nc3ccc(Br)cc3[C@]12CCNS(=O)(=O)c1ccc(NC(C)=O)cc1 | 32 | >32 | >32 | –
34 | C=C1CCC[C@@H]2Nc3ccc(Br)cc3[C@]12CCNS(=O)(=O)c1ccccn1 | 32 | 32 | 32 | –
35 | C=C1CCC[C@@H]2Nc3ccc(Br)cc3[C@]12CCNS(=O)(=O)c1ccc([N+](=O)[O-])cc1 | >32 | >32 | >32 | –
36 | C=C1CCC[C@@H]2Nc3ccc(Br)cc3[C@]12CCNS(=O)(=O)c1ccc(N)cc1 | 16 | 16 | 16 | –
37 | C=C1CCC[C@@H]2Nc3c(F)cc(Br)cc3[C@]12CCNS(=O)(=O)c1ccc(OC)cc1 | 8 | 8 | 4 | 49 (≈ 98.9 µM)
38 | C=C1CCC[C@@H]2Nc3c(F)cc(Br)cc3[C@]12CCNS(=O)(=O)c1ccc(C)cc1 | 4 | 4 | 4 | 22 (≈ 45.9 µM)
39 | C=C1CCC[C@@H]2Nc3c(F)cc(Br)cc3[C@]12CCNS(=O)(=O)c1ccc(F)cc1 | 4 | 4 | 4 | 18.3 (≈ 37.9 µM)
40 | C=C1CCC[C@@H]2Nc3c(F)cc(Br)cc3[C@]12CCNS(=O)(=O)c1ccc(I)cc1 | 4 | 4 | 2 | 19.6 (≈ 33.1 µM)
41 | C=C1CCC[C@@H]2Nc3c(F)cc(Br)cc3[C@]12CCNS(=O)(=O)c1ccc(Cl)c(Cl)c1 | 4 | 4 | 4 | 31 (≈ 58 µM)
42 | C=C1CCC[C@@H]2Nc3c(F)cc(Br)cc3[C@]12CCNS(=O)(=O)c1ccc(NC(C)=O)cc1 | 16 | 32 | 32 | 32 (≈ 61.3 µM)
43 | C=C1CCC[C@@H]2Nc3c(F)cc(Br)cc3[C@]12CCNS(=O)(=O)c1ccc(C#N)cc1 | 4 | 8 | 4 | 17 (≈ 34.7 µM)
44 | C=C1CCC[C@@H]2Nc3c(F)cc(Br)cc3[C@]12CCNS(=O)(=O)c1ccc(C(F)(F)F)cc1 | 4 | 4 | 4 | 8.7 (≈ 16.3 µM)
